The source made the active and inactive calls. The rule behind the calls is not given here.
Experiments:
[1] = tested on: BGC-823; test: Cytotoxicity against human BGC-823 cells measured after 24 to 72 hrs by MTT assay; format: functional, cell-based
Summary of the method: (§1)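 Cells were grown in RPMI 1640 with 10% FBS and penicillin/streptomycin at 37 °C, 5% CO2. They were seeded at 1×10^4 cells/well and allowed to attach for 24 h. Compounds at various concentrations were then applied for 24, 48 or 72 h (DMSO below 1.25%). MTT (5.0 mg/mL) was added 3 h before the end, formazan was dissolved in DMSO and OD was read at 570 nm. Doxorubicin served as reference. Data are mean ± SD, n=3.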

[2] = tested on: A549; test: Cytotoxicity against human A549 cells measured after 24 to 72 hrs by MTT assay; format: functional, cell-based; summary of the method: as §1
[3] = Potency index, ratio of test compound to vitamin C antioxidant activity assessed as DPPH radical scavenging activity incubated for 30 mins under dark condition; format: functional
Summary of the method: (§2)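 Compounds at a range of concentrations were mixed with DPPH solution and kept 30 min in the dark. Absorbance was read at 517 nm. % activity = [(control A − sample A)/control A] × 100. Vitamin C and ebselen served as positive controls and DMSO as the negative control. Fold is expressed relative to vitamin C (set as 1). Values are mean ± SD of three independent experiments.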

[4] = tested on: SW480; test: Cytotoxicity against human SW480 cells measured after 24 to 72 hrs by MTT assay; format: functional, cell-based; summary of the method: as §1
[5] = target: T1, Thioredoxin reductase 1, cytoplasmic (Rattus norvegicus, UniProt O89049); test: Inhibition of rat TrxR1 using DTNB as substrate preincubated for 15 mins followed by substrate addition and measured for 20 mins by colorimetric method
T1 sequence (O89049 whole entry): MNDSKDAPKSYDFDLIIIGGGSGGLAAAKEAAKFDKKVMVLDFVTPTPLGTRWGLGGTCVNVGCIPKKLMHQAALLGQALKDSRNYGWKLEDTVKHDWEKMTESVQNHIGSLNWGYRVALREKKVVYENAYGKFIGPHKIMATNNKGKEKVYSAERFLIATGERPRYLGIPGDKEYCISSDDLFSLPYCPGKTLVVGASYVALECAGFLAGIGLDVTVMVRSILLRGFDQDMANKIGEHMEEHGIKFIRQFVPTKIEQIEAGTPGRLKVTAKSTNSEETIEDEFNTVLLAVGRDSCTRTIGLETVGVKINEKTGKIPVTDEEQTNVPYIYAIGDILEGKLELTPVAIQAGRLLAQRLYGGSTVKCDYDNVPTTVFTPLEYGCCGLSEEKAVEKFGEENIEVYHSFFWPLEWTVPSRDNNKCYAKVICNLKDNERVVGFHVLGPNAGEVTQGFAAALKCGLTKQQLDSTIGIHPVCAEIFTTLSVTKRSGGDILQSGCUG
Summary of the method: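 Rat TrxR1 (5 nM) was used in 100 mM potassium phosphate pH 7.0 with 1 mM EDTA, 0.1 mg/ml BSA and 0.2 mM NADPH. […] DTNB was then added and the A412 increase was monitored for 20 min.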

[6] = Antioxidant activity assessed as DPPH radical scavenging activity incubated for 30 mins under dark condition relative to control; format: functional; set-up: concentration or dose not given beside the values; summary of the method: as §2
[7] = tested on: DNA; test: Induction of bleomycin-dependent DNA (unknown origin) damage assessed as absorbance at 0.1 mg/ml measured after 1 hr; format: nucleic-acid assay
Summary of the method: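 The bleomycin-iron/DNA mixture was incubated at 37 °C for 1 h and stopped with 0.1 M EDTA. Colour was developed with 1% TBA plus 25% HCl at 80 °C for 30 min. After ice cooling, DNA damage was read as the increase in absorbance at 532 nm. L-ascorbic acid served as the positive control.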

[8] = tested on: MCF7; test: Cytotoxicity against human MCF7 cells measured after 24 to 72 hrs by MTT assay; format: functional, cell-based; summary of the method: as §1
[9] = tested on: HeLa; test: Cytotoxicity against human HeLa cells measured after 24 to 72 hrs by MTT assay; format: functional, cell-based; summary of the method: as §1
[10] = Antioxidant activity assessed as glutathione peroxidase-like activity at 41 mM measured over 3 mins; format: functional
Summary of the method: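 GPx-like rate measured from GSH/glutathione reductase/NADPH coupling in 50 mM phosphate buffer with 0.1% Triton X-100. The compound was added from a 41 mM solution, and the reaction was started with H2O2 (0.8 mM). A340 was followed for 3 min and expressed as ΔA/min. Values were corrected for the H2O2 + GSH background, and for the compound's own absorbance if coloured. Ebselen (41 mM) served as reference.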

Row | SMILES | IC50 [1] | IC50 [2] | Ratio [3] | IC50 [4] | EC50 [5] | inhibition [6] | Activity [7] | IC50 [8] | IC50 [9] | Activity [10]
1 | CC1=C(CC(=O)NCc2ccc(-n3[se]c4ccccc4c3=O)cc2)c2cc(F)ccc2/C1=C\c1ccc([S+](C)[O-])cc1 (stereo not drawn) | 9.5 µM | 8.3 µM | 0.4 | 9.8 µM | 10.4 µM | 42.9% | 72.4 | 7.4 µM | 8.4 µM | –
2 | CCC1(CC)OCCc2c1[nH]c1c(CC(=O)NCc3ccc(-n4[se]c5ccccc5c4=O)cc3)cccc21 | 9.8 µM | 9.8 µM | 0.5 | 12.3 µM | 17.1 µM | 52.1% | 97.4 | 8.8 µM | 12.6 µM | –
3 | O=C1O[C@H]([C@@H](O)CO)C(O)=C1O | – | – | – | – | – | 97.2% | 292 | – | – | –
4 | O=C(NCc1ccc(-n2[se]c3ccccc3c2=O)cc1)c1ccccc1Nc1cccc(C(F)(F)F)c1 | 8.4 µM | 12.7 µM | 0.5 | 13.7 µM | 11.5 µM | 51.5% | 56.1 | 14.2 µM | 7.5 µM | –
5 | COc1ccc2cc([C@H](C)C(=O)O)ccc2c1 [NAPROXEN] | > 50 µM | > 50 µM | – | > 50 µM | – | – | – | > 50 µM | > 50 µM | –
6 | C=C(C(=O)NCCn1[se]c2ccccc2c1=O)c1ccc(CC(C)C)cc1 | 12.5 µM | 9.4 µM | 0.3 | 11.4 µM | 23.5 µM | 33.5% | 68.4 | 15.7 µM | 10.6 µM | Active
7 | Cc1cccc(Nc2ccccc2C(=O)NCCn2[se]c3ccccc3c2=O)c1C | 6.5 µM | 5.2 µM | 0.4 | 7.2 µM | 26.6 µM | 37.4% | 72.4 | 5.3 µM | 8.8 µM | Active
8 | O=c1c2ccccc2[se]n1-c1ccccc1 [EBSELEN] | > 50 µM | > 50 µM | – | > 50 µM | – | – | – | > 50 µM | > 50 µM | –
9 | CC(C(=O)NCc1ccc(-n2[se]c3ccccc3c2=O)cc1)c1ccc(-c2ccccc2)c(F)c1 (stereo not drawn) | 6.5 µM | 12.3 µM | 0.6 | 8.3 µM | 11.2 µM | 58.2% | 57.3 | 11.3 µM | 9.5 µM | Active
10 | CC(C(=O)NCCn1[se]c2ccccc2c1=O)c1ccc(-c2ccccc2)c(F)c1 (stereo not drawn) | 9.5 µM | 13.6 µM | 0.4 | 11.3 µM | 28.5 µM | 42.5% | 85.7 | 14.9 µM | 10.4 µM | Active
11 | Cc1cccc(Nc2ccccc2C(=O)NCc2ccc(-n3[se]c4ccccc4c3=O)cc2)c1C | 3.4 µM | 3.6 µM | 0.5 | 4.5 µM | 14.3 µM | 54.3% | 72.4 | 4.2 µM | 3.8 µM | Active
12 | COc1ccc2c(c1)c(CC(=O)NCc1ccc(-n3[se]c4ccccc4c3=O)cc1)c(C)n2C(=O)c1ccc(Cl)cc1 | 9.2 µM | 10.3 µM | 0.8 | 7.5 µM | 15.7 µM | 78.7% | 101 | 11.3 µM | 14.3 µM | Active
13 | O=C(NCCn1[se]c2ccccc2c1=O)c1ccccc1Nc1cccc(C(F)(F)F)c1 | 11.4 µM | 12.2 µM | 0.4 | 9.4 µM | 24.8 µM | 41.7% | 77.7 | 12.6 µM | 15.2 µM | Active
14 | CC(C)Cc1ccc(C(C)C(=O)O)cc1 (stereo not drawn) [IBUPROFEN] | > 50 µM | > 50 µM | – | > 50 µM | – | – | – | > 50 µM | > 50 µM | –
15 | COc1cccc2c1C(=O)c1c(O)c3c(c(O)c1C2=O)C[C@@](O)(C(=O)CO)C[C@@H]3O[C@H]1C[C@H](N)[C@H](O)[C@H](C)O1 [DOXORUBICIN] | 9.8 µM | 9.4 µM | – | 12.4 µM | – | – | – | 12.8 µM | 11.5 µM | –
16 | COc1ccc2c(c1)c(CC(=O)NCCn1[se]c3ccccc3c1=O)c(C)n2C(=O)c1ccc(Cl)cc1 | 17.4 µM | 11.2 µM | 0.3 | 14.3 µM | 24.5 µM | 27.3% | 92.4 | 10.3 µM | 13.6 µM | Active
17 | CC(C)Cc1ccc(C(C)C(=O)NCc2ccc(-n3[se]c4ccccc4c3=O)cc2)cc1 (stereo not drawn) | 7.5 µM | 8.1 µM | 0.4 | 10.4 µM | 17.2 µM | 42.6% | 106 | 12.4 µM | 9.3 µM | Active
18 | CC(=O)Oc1ccccc1C(=O)O [ASPIRIN] | > 50 µM | > 50 µM | – | > 50 µM | – | – | – | > 50 µM | > 50 µM | –
19 | CC(C(=O)NCc1ccc(-n2[se]c3ccccc3c2=O)cc1)c1cccc(C(=O)c2ccccc2)c1 (stereo not drawn) | 11.2 µM | 13.2 µM | 0.3 | 12.5 µM | 19.6 µM | 31.3% | 85.3 | 8.4 µM | 9.2 µM | –

Reference: ChEMBL document CHEMBL5625186, “Synthesis, cytotoxicity, antioxidant activity and molecular modeling of new NSAIDs-EBS derivatives” (Eur J Med Chem, 2023)
